# Test results as given in ChEMBL document CHEMBL1121917, “Structure--activity relationships in a broad-spectrum anthelmintic series. Acid chloride phenylhydrazones. 1. Aryl substitutions and chloride variations” (1981).
# Key:
# Canis familiaris [1] = species on record: Canis familiaris; experiment: Percent reduction in Uncinaria eggs per gram, after treatment of 100 mg/dog dose of compound in a single treatment; type: functional, Canis lupus familiaris, Egg
# Canis familiaris [2] = species on record: Canis familiaris; experiment: Percentt reduction in Toxascaris eggs per gram, after treatment of 100 mg/dog dose of compound in a single treatment; type: functional, Canis lupus familiaris, Egg
# Canis familiaris [3] = species on record: Canis familiaris; experiment: Percent reduction in Ancylostoma eggs per gram, after treatment of 100 mg/dog dose of compound in a single treatment; type: functional, Canis lupus familiaris, Egg
# How it was run: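 Dogs naturally infected with Toxascaris leonina were experimentally infected with mixed Ancylostoma caninum and Uncinaria stenocephala larvae. Finely ground compound was given orally in gelatin capsules. Fecal egg counts were taken three times before and three times after treatment, and activity was taken as the fall in egg counts.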
# Mus musculus [4] = species on record: Mus musculus; experiment: Percent clearance of Nematospiroides dubius from mouse after oral treatment of 1.87 mg/mouse/day; type: functional
# How it was run: (§1)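 Mice naturally carrying Syphacia obvelata were experimentally infected with Nematospiroides dubius and Hymenolepis nana, then grouped after a 2-week prepatency. Finely ground compound was suspended in aqueous 0.10% carboxymethylcellulose, 0.04% polysorbate 80 and 0.0042% polyparaben, and 0.1 mL was given orally by cannula once daily for 4 days to five mice. Necropsy followed 2 days later, scoring presence or absence of each parasite. Control clearance was subtracted from the treated clearance.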
# Ovis aries [5] = experiment: Percent reduction in Trichostrongylus eggs per gram, after treatment with 350 mg/kg dose of compound perorally in sheep; type: functional, Egg; details: route oral
# Ovis aries [6] = experiment: Percent reduction in Trichostrongylus eggs per gram, after treatment with 400 mg/kg dose of compound perorally in sheep; type: functional, Egg; details: route oral
# How it was run: (§2)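 Naturally parasitized lambs, dosed orally either with a suspension by stomach tube or with finely ground compound in gelatin capsules by balling gun. Activity was scored by the clinical test method, meaning a significant fall in helminth egg counts after treatment.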
# Ovis aries [7] = experiment: Percent reduction in Trichostrongylus eggs per gram, after treatment with 450 mg/kg dose of compound perorally in sheep; type: functional, Egg; details: route oral; how it was run: as §2
# Ovis aries [8] = experiment: Percent reduction in Trichostrongylus eggs per gram, treatment of 100 mg/kg dose of compound perorally in sheep; type: functional, Egg; details: route oral
# Ovis aries [9] = experiment: Percent reduction in Trichuris eggs per gram, after treatment of 100 mg/kg dose of compound perorally in sheep; type: functional, Egg; details: route oral
# Ovis aries [10] = experiment: Percent reduction in Trichuris eggs per gram, after treatment of with 200 mg/kg dose of compound perorally in sheep; type: functional, Egg; details: route oral
# Ovis aries [11] = experiment: Percent reduction in Trichuris eggs per gram, after treatment with 400 mg/kg dose of compound perorally in sheep; type: functional, Egg; details: route oral; how it was run: as §2
# Ovis aries [12] = experiment: Percent reduction in Haemonchus eggs per gram, after treatment of 250 mg/kg dose of compound perorally in sheep; type: functional, Egg; details: route oral
# How it was run: (§3)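 Naturally parasitized lambs received compound orally, either as the aqueous suspension by stomach tube or as finely ground powder in gelatin capsules by balling gun. Activity was judged by the clinical test method, as a significant decrease in posttreatment helminth egg counts.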
# Ovis aries [13] = experiment: Percent reduction in Strongyloides eggs per gram, after treatment of 100 mg/kg dose of compound perorally in sheep; type: functional, Egg; details: route oral; how it was run: as §2
# Ovis aries [14] = experiment: Percent reduction in Strongyloides eggs per gram, after treatment with 450 mg/kg dose of compound perorally in sheep; type: functional, Egg; details: route oral; how it was run: as §2
# Ovis aries [15] = experiment: Percent reduction in Haemonchus eggs per gram, after treatment of 200 mg/kg dose of compound perorally in sheep; type: functional, Egg; details: route oral; how it was run: as §3
# Ovis aries [16] = experiment: Percent reduction in Nematodirus eggs per gram, after treatment with 250 mg/kg dose of compound perorally in sheep; type: functional, Egg; details: route oral
# How it was run: (§4)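 Naturally parasitized lambs were dosed orally at the stated mg/kg. Dosing was either as a suspension of finely ground compound by stomach tube, or as ground compound weighed into gelatin capsules and given by balling gun. Activity was scored by the clinical test method: the decrease in posttreatment helminth eggs per gram.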
# Ovis aries [17] = experiment: Percent reduction in Nematodirus eggs per gram, after treatment with 350 mg/kg dose of compound perorally in sheep; type: functional, Egg; details: route oral; how it was run: as §4
# Ovis aries [18] = experiment: Percent reduction in Nematodirus eggs per gram, after treatment with 400 mg/kg dose of compound perorally in sheep; type: functional, Egg; details: route oral; how it was run: as §4
# Ovis aries [19] = experiment: Percent reduction in Oesophagostomum eggs per gram, after treatment of 100 mg/kg dose of compound perorally in sheep; type: functional, Egg; details: route oral; how it was run: as §4
# Ovis aries [20] = experiment: Percent reduction in Haemonchus eggs per gram, after treatment with 450 mg/kg dose of compound perorally in sheep; type: functional, Egg; details: route oral; how it was run: as §4
# Ovis aries [21] = experiment: Percent reduction in Moniezia eggs per gram, after treatment of 200 mg/kg dose of compound perorally in sheep; type: functional, Egg; details: route oral; how it was run: as §4
# Ovis aries [22] = experiment: Percent reduction in Moniezia eggs per gram, after treatment with 400 mg/kg dose of compound perorally in sheep; type: functional, Egg; details: route oral; how it was run: as §4
# Ovis aries [23] = experiment: Percent reduction in Nematodirus eggs per gram, after treatment of 200 mg/kg dose of compound perorally in sheep; type: functional, Egg; details: route oral; how it was run: as §4
# Ovis aries [24] = experiment: Percent reduction in Nematodirus eggs per gram, after treatment of 100 mg/kg dose of compound perorally in sheep; type: functional, Egg; details: route oral; how it was run: as §4
# Ovis aries [25] = experiment: Percent reduction in Strongyloides eggs per gram, after treatment with 350 mg/kg dose of compound perorally in sheep; type: functional, Egg; details: route oral; how it was run: as §2
# Ovis aries [26] = experiment: Percent reduction in Strongyloides eggs per gram, after treatment with 400 mg/kg dose of compound perorally in sheep; type: functional, Egg; details: route oral; how it was run: as §2
# Ovis aries [27] = experiment: Percent reduction in Ostertagia eggs per gram, after treatment with 350 mg/kg dose of compound perorally in sheep; type: functional, Egg; details: route oral; how it was run: as §2
# Ovis aries [28] = experiment: Percent reduction in Ostertagia eggs per gram, after treatment with 400 mg/kg dose of compound perorally in sheep; type: functional, Egg; details: route oral; how it was run: as §2
# Ovis aries [29] = experiment: Percent reduction in Ostertagia eggs per gram, after treatment with 450 mg/kg dose of compound perorally in sheep; type: functional, Egg; details: route oral; how it was run: as §2
# Ovis aries [30] = experiment: Percent reduction in Trichostrongylus eggs per gram, after ral treatment of 200 mg/kg dose of compound perorally in sheep; type: functional, Egg; details: route oral; how it was run: as §2
# Ovis aries [31] = experiment: Percent reduction in Trichostrongylus eggs per gram, after oral treatment of 250 mg/kg dose of compound perorally in sheep; type: functional, Egg; how it was run: as §2
# Ovis aries [32] = experiment: Percent reduction in Oesophagostomum eggs per gram, after treatment with 350 mg/kg dose of compound perorally in sheep; type: functional, Egg; details: route oral; how it was run: as §4
# Ovis aries [33] = experiment: Percent reduction in Oesophagostomum eggs per gram, after treatment with 400 mg/kg dose of compound perorally in sheep; type: functional, Egg; details: route oral; how it was run: as §4
# Ovis aries [34] = experiment: Percent reduction in Ostertagia eggs per gram, after oral treatment of 250 mg/Kg dose of compound perorally in sheep; type: functional, Egg; how it was run: as §4
# Ovis aries [35] = experiment: Percent reduction in Haemonchus eggs per gram, after oral treatment of 100 mg/kg dose of compound perorally in sheep; type: functional, Egg; how it was run: as §3
# Ovis aries [36] = experiment: Percent reduction in Oesophagostomum eggs per gram, after treatment of 200 mg/kg dose of compound perorally in sheep; type: functional, Egg; details: route oral; how it was run: as §4
# Ovis aries [37] = experiment: Percent reduction in Oesophagostomum eggs per gram, after treatment with 250 mg/kg dose of compound perorally in sheep; type: functional, Egg; details: route oral; how it was run: as §4
# Ovis aries [38] = experiment: Percent reduction in Trichuris eggs per gram, after treatment with 250 mg/kg dose of compound perorally in sheep; type: functional, Egg; details: route oral; how it was run: as §2
# Ovis aries [39] = experiment: percent reduction in Strongyloides eggs per gram, after treatment with 250 mg/kg dose of compound perorally in sheep; type: functional, Egg; details: route oral
# Ovis aries [40] = experiment: Percent reduction in Ostertagia eggs per gram, after treatment of 200 mg/kg dose of compound perorally in sheep; type: functional, Egg; details: route oral; how it was run: as §4
# Ovis aries [41] = experiment: Percent reduction in Cooperia eggs per gram, after treatment of 100 mg/kg dose of compound perorally in sheep; type: functional, Egg; details: route oral; how it was run: as §3
# Ovis aries [42] = experiment: Percent reduction in Cooperia eggs per gram, after treatment of 200 mg/kg dose of compound perorally in sheep; type: functional, Egg; details: route oral; how it was run: as §3
# Ovis aries [43] = experiment: Percent reduction in Cooperia eggs per gram, after treatment with 400 mg/kg dose of compound perorally in sheep; type: functional, Egg; details: route oral; how it was run: as §3
# Ovis aries [44] = experiment: Percent reduction in Strongyloides eggs per gram, after treatment of 200 mg/kg dose of compound perorally in sheep; type: functional, Egg; details: route oral; how it was run: as §2
# Ovis aries [45] = experiment: Percent reduction in Ostertagia eggs per gram, after treatment of 100 mg/kg dose of compound perorally in sheep; type: functional, Egg; details: route oral; how it was run: as §4
# Mus musculus [46] = species on record: Mus musculus; experiment: Percent clearance of Hymenolepis nana from mouse after oral treatment of 1.87 mg/mouse/day; type: functional; how it was run: as §1
# Ovis aries [47] = experiment: Percent reduction in Trichuris eggs per gram, after treatment with 450 mg/kg dose of compound perorally in sheep; type: functional, Egg; details: route oral; how it was run: as §2
# Ovis aries [48] = experiment: Percent reduction in Haemonchus eggs per gram, after treatment with 400 mg/kg dose of compound perorally in sheep; type: functional, Egg; details: route oral; how it was run: as §4
# Ovis aries [49] = experiment: Percent reduction in Trichuris eggs per gram, after treatment with 350 mg/kg dose of compound perorally
compound,measurement,setting,value
FC(F)(F)c1cccc(/C(Cl)=N/Nc2ccccc2)c1,Reduction,Canis familiaris [1],100%
same,Reduction,Canis familiaris [2],100%
same,Reduction,Canis familiaris [3],100%
same,Parasite_Clearance,Mus musculus [4],0%
same,Reduction,Ovis aries [5],100%
same,Reduction,Ovis aries [6],100%
same,Reduction,Ovis aries [7],100%
same,Reduction,Ovis aries [8],97%
same,Reduction,Ovis aries [9],35%
same,Reduction,Ovis aries [10],0%
same,Reduction,Ovis aries [11],62%
same,Reduction,Ovis aries [12],84%
same,Reduction,Ovis aries [13],98%
same,Reduction,Ovis aries [14],100%
same,Reduction,Ovis aries [15],99%
same,Reduction,Ovis aries [16],29%
same,Reduction,Ovis aries [17],100%
same,Reduction,Ovis aries [18],100%
same,Reduction,Ovis aries [19],100%
same,Reduction,Ovis aries [20],100%
same,Reduction,Ovis aries [21],100%
same,Reduction,Ovis aries [22],100%
same,Reduction,Ovis aries [23],100%
same,Reduction,Ovis aries [24],100%
same,Reduction,Ovis aries [25],100%
same,Reduction,Ovis aries [26],100%
same,Reduction,Ovis aries [27],100%
same,Reduction,Ovis aries [28],100%
same,Reduction,Ovis aries [29],100%
same,Reduction,Ovis aries [30],99%
same,Reduction,Ovis aries [31],71%
same,Reduction,Ovis aries [32],100%
same,Reduction,Ovis aries [33],100%
same,Reduction,Ovis aries [34],86%
same,Reduction,Ovis aries [35],98%
same,Reduction,Ovis aries [36],100%
same,Reduction,Ovis aries [37],91%
same,Reduction,Ovis aries [38],57%
same,Reduction,Ovis aries [39],59%
same,Reduction,Ovis aries [40],100%
same,Reduction,Ovis aries [41],100%
same,Reduction,Ovis aries [42],100%
same,Reduction,Ovis aries [43],100%
same,Reduction,Ovis aries [44],100%
same,Reduction,Ovis aries [45],98%
same,Parasite_Clearance,Mus musculus [46],75%
same,Reduction,Ovis aries [47],0%
same,Reduction,Ovis aries [48],100%
same,Reduction,Ovis aries [49],0%
